Assay [1] deals with GABA-A receptor; anion channel. Description: Displacement of [3H]gamma-amino butyric acid from Gamma-aminobutyric acid (GABA-A) receptor of rat brain.
The species entered for assay [2] is Mus musculus. Description: Effective dose which decreases the 50% of the convulsions induced by bicuculline in mice. The assay is classed as functional.
The test system of assay [3] is Mus musculus. Description: Lethal dose which causes death in 50% of the mice within 48 hr of ip administration. Format: functional. In short, it runs like this: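 Male albino CD1 mice (18–22 g) dosed intraperitoneally, then returned to home cages, 10 per cage. Deaths per dose were counted at 48 h. LD50 was estimated on log-probit paper.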
Assay [4] is filed under the species Mus musculus. Description: Effective dose which decreases the 50% of the lethality induced by bicuculline in mice. Format: functional. In short, it runs like this: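 Mice given ip serial doses 30 min before iv bicuculline at 0.9 mg/kg, 10 animals per drug per dose per experiment. ED50, the dose protecting half the mice from lethality, derived by log-probit plot.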

For assay [5], the target named is GABA-A receptor; anion channel. Description: Displacement of [3H]gamma-amino butyric acid from Gamma-aminobutyric acid (GABA-A) receptor of human cerebellar cortex preparation.

This passage reports Ki, ED50 and LD50 results from ChEMBL document CHEMBL1121465 (J Med Chem, 1980).

In the case of `O=C([O-])CCC/N=C(\c1ccc(Cl)cc1)c1cc(F)ccc1O.[Na+]`, the inhibitory constant (Ki) in assay [1] was found to be 0.59 µM; in assay [5], 0.68 µM. The ED50 in assay [2] turned out to be 15 mg/kg; in assay [4], 70 mg/kg. This molecule had an LD50 in assay [3] of 420 mg/kg.
The like results for `NCc1cc(=O)[nH]o1` [MUSCIMOL] were, in that order, 0.004 µM, 0.011 µM, 0.25 mg/kg, more than 2 mg/kg and 17 mg/kg.
In assay [1], `O=C1NC(=O)C(c2ccccc2)(c2ccccc2)N1` [PHENYTOIN] displayed a Ki of more than 100 µM. This molecule came in with an LD50 in assay [3] of 250 mg/kg. Moreover, in assay [4], it took a dose of 50 mg/kg to reach the 50% effect level (ED50).
With `NC(=O)CCC/N=C(\c1ccc(Cl)cc1)c1cc(F)ccc1O` [PROGABIDE], the Ki amounted to 14 µM in assay [1] and 40 µM in assay [5]. Also, the values for the ED50 in assay [2] and in assay [4] were 20 mg/kg and 65 mg/kg, respectively. Moreover, the LD50 in assay [3] stood at 900 mg/kg.
Regarding `CCCC(CCC)C(=O)[O-].[Na+]` [VALPROATE SODIUM], the Ki in assay [1] and in assay [5] was more than 100 µM each time. Besides, the ED50 was 33 mg/kg in assay [2] and 130 mg/kg in assay [4]. In assay [3], this molecule gave an LD50 of 1000 mg/kg.
